hERG rescue = compounds protecting human hERG from proarrhythmic drug block; CHO-hERG, FluxOR thallium flux, dofetilide IC70 present; activation (rescue from dofetilide block), less the hit threshold, % at 10 µM; 0.51% of 310,000 active;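 active = activation above the mean of controls blocked by dofetilide plus 5 SD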;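 note: thallium influx through hERG after potassium depolarization seen as dye fluorescence rise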
KCNK9 inh = human KCNK9 channel inhibition. Q9NPC2. 1.2% of 310,000 active. B-score at 10 µM. HEK293 KCNK9, FluxOR thallium flux fluorescence; hits give low values;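 active = ratio B-score over 3 SD below the library mean, with starting fluorescence within 5 SD of its mean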;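 note: negative B-score means less thallium flux so channel inhibition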
Kir21 inh = inhibitors of mouse Kir2.1 inward-rectifier potassium channel. P35561. HEK293-Kir2.1, FluxOR thallium flux fluorescence; hits give low values. B-score at 10 µM. 0.85% of 310,000 active. AID 1672;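 active = fluorescence ratio B-score at or below minus 3 SD of library scores, with starting-brightness B-score within 2 SD, cut at about -4.2 in these data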;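 note: channel flux triggered by added potassium and thallium sulfate stimulus; B-score of peak minus minimum fluorescence over baseline after thallium stimulus; more negative B-score means stronger Kir2.1 block with less thallium influx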
KCNQ1 inh = inhibitors of human KCNQ1 potassium channel. CHO-K1 KCNQ1, FluxOR thallium flux fluorescence; hits give high values. B-score at 10 µM. 1.3% of 310,000 active;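 active = compounds whose thallium flux B-score, printed positive for inhibition, exceeds three library SD while starting fluorescence stays within three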;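 note: channel opened by potassium depolarization with thallium stimulus after 20 min compound exposure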
KCNQ1 act = potentiators or activators of human KCNQ1 potassium channel | P51787 | CHO-K1 KCNQ1, thallium flux FluxOR fluorescence; hits give high values | B-score at 10 µM | 0.35% of 310,000 active | AID 2648;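 active = fluorescence ratio B-score, a plate-corrected score, at least three library SD, with initial intensity B-score within 5 SD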
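Doses: Single concentration per compound, DMSO matched to controls | Test system: KCNQ1-transfected CHO-K1 cells | Timing: 90 min dye loading and 20 min compound exposure, both at room temperature | Measured by: Kinetic FluxOR thallium fluorescence, 10-s 1-Hz baseline, 110-s post-stimulus read | Medium: Assay buffer with matched DMSO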
KCNK3 block = human KCNK3 channel inhibition, primary screen; O14649; CHO-KCNK3 thallium flux, FluxOR fluorescence; hits give low values; B-score at 10 µM; 0.84% of 340,000 active;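 active = B-score under library mean minus 4 SD, starting fluorescence ratio at most library mean plus 5 SD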;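 note: more negative B-score means stronger inhibition of thallium flux through KCNK3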
KCNQ1 inh valid = confirmation of human KCNQ1 potassium channel inhibitors; shares compounds with KCNQ1 inh; inhibition, % at 10 µM; 93% of 1,600 active; KCNQ1 cell line, FluxOR thallium flux fluorescence;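 active = primary screen active, with duplicate mean exceeding buffer control mean plus 3 SD of buffer wells, cut at about 28% in these data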
CHO KCNQ1 ctr = KCNQ1 inhibitor counter-screen hit in parental CHO cells | 21% of 1,600 active | fluorescence ratio (Tl flux) at 10 µM | shares compounds with KCNQ1 inh | parental CHO-K1, FluxOR thallium flux fluorescence ratio; hits give low values; zero means no signal rise above baseline | AID 588366;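 active = mean of duplicate thallium-flux fluorescence ratios in parental host cells more than 5 SD below the buffer control mean, cut at about 0.38 in these data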;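 note: ratio is peak minus minimum fluorescence divided by baseline fluorescence; actives read low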
KCNQ1 APC inh = blocks human KCNQ1 current in automated patch clamp; calls only at 10 µM; shares compounds with KCNQ1 inh; KCNQ1-CHO cells; 20% of 490 active;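 active = KCNQ1 current drop exceeding 3 SD of negative control wells, seen in both duplicate runs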;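 note: steady state current during a 2 s step from -80 to +40 mV; negative values mean current inhibition and positive values mean potentiation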
KCNQ2 spec = KCNQ1 inhibitor that also blocks rat KCNQ2 channel. shares compounds with KCNQ1 inh. KCNQ2 cells, FluxOR thallium flux fluorescence. inhibition, % at 10 µM. 71% of 1,600 active;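 active = mean percent inhibition of the KCNQ2 thallium signal more than 5 SD above the buffer-only control wells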;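 note: KCNQ2 expressed in CHO cells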
Target sequence (O88943 whole entry, looked up): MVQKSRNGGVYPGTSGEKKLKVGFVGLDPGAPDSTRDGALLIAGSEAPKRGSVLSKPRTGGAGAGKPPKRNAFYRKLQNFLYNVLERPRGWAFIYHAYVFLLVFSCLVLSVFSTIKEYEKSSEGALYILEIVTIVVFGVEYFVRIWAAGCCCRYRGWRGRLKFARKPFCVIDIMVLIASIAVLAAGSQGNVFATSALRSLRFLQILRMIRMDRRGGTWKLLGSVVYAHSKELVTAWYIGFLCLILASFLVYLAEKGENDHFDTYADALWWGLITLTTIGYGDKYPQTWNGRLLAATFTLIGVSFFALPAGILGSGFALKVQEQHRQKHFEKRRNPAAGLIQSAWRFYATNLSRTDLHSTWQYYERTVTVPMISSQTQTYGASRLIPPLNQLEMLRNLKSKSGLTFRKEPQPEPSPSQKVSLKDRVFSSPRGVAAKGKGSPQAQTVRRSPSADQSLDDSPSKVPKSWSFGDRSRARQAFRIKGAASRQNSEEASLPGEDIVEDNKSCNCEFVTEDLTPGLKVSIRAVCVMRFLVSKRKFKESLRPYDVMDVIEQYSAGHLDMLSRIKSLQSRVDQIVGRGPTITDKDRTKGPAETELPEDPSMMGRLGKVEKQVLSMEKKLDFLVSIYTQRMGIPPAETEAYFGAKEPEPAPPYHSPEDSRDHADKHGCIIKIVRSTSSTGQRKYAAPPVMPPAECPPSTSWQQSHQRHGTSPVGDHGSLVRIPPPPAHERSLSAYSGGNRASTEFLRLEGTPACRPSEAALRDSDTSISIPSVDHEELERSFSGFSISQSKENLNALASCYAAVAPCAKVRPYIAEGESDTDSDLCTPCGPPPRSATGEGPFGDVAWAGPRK
KCNQ1-KCNE1 inh = KCNQ1 inhibitor that also blocks human KCNQ1/KCNE1 channel; shares compounds with KCNQ1 inh; KCNQ1/KCNE1 cells, FluxOR thallium flux fluorescence; inhibition, % at 10 µM; 77% of 1,600 active; AID 652147;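 active = mean percent inhibition of duplicate wells above the buffer-only control mean plus 3 SD of those controls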
Of the large screens only hits and unclear results are named; the others gave an inactive call (follow-up assays come after a bar, where shown). A selection: hits, their analogues and other compounds. The true share with any hit is near 3.7%.

COc1cccc(OCc2cc(C(=O)N3CCC(c4ccncc4)CC3)no2)c1	KCNQ1 inh 8 | KCNQ1 inh valid 111.0 | CHO KCNQ1 ctr inactive | KCNQ1 APC inh inactive | KCNQ2 spec 135.0% | KCNQ1-KCNE1 inh 98.5%
Cc1ccc(SCCNS(=O)(=O)c2ccc(F)cc2)cc1	KCNQ1 inh 7 | KCNQ1 inh valid 47 | CHO KCNQ1 ctr inactive | KCNQ2 spec 62% | KCNQ1-KCNE1 inh 50%
CCOc1ccc(-c2cc(N3C(=O)Nc4ccccc4N3O)n[nH]2)cc1	none
C/C(CC(C)(C)c1ccccc1)=N\NS(=O)(=O)c1ccccc1	none
CCc1noc(C)c1C(=O)N1CCCSC1=Nc1ccccc1Cl	KCNQ1 inh 7 | KCNQ1 inh valid 80 | CHO KCNQ1 ctr inactive | KCNQ2 spec 66% | KCNQ1-KCNE1 inh 110%
O=C(c1cc(COc2cccc(C(F)(F)F)c2)on1)N1CCC(c2ccncc2)CC1	KCNQ1 inh 12 | KCNQ1 inh valid 127.5 | CHO KCNQ1 ctr inactive | KCNQ1 APC inh inactive | KCNQ2 spec 80.3% | KCNQ1-KCNE1 inh 105.5%
CCOc1ccc(CCNC(=O)CS(=O)Cc2nc(-c3ccccc3C)oc2C)cc1OCC (centres undefined)	none
CC(Oc1ccccc1)C(=O)N=C1SC2CS(=O)(=O)CC2N1Cc1ccccc1 (centres undefined)	none
COc1ccc(CCN2CC(C(=O)NC3CCCCC3)CC2=O)cc1OC (centres undefined)	none
Cn1c(CCN2CCCCC2)nc2cc(NS(=O)(=O)c3ccc(Cl)cc3)ccc21	KCNQ1 inh 8 | KCNQ1 inh valid inactive | CHO KCNQ1 ctr inactive | KCNQ2 spec inactive | KCNQ1-KCNE1 inh 58%
COc1cc(C(CC(=O)O)n2cnnn2)ccc1OC(C)C (centres undefined)	none
COc1ccc(N(CC(=O)N/N=C/c2cccnc2)S(=O)(=O)c2ccc(C)cc2)cc1OC	none
Cn1c(=O)c(NCCc2ccccc2)c2c3c(cccc31)C(=O)c1ccccc1-2	KCNQ1 inh 29 | KCNQ1 inh valid active | CHO KCNQ1 ctr 0.004 | KCNQ2 spec inactive | KCNQ1-KCNE1 inh inactive
CCN1C(=O)c2cccc3c(N)ccc(c23)C1=O	KCNQ1 inh 24 | KCNQ1 inh valid active | CHO KCNQ1 ctr 0.011 | KCNQ2 spec inactive | KCNQ1-KCNE1 inh inactive
O=C(CSc1ncccn1)NCc1ccc2c(c1)OCO2	none
CC(C)COc1ccc(C(=O)NC(CC(C)C)C(=O)O)cc1 (centres undefined)	none
CCc1nc2ccccc2c(C(=O)OCc2nc3ccccc3c(=O)[nH]2)c1C	none (no result: hERG rescue, KCNK9 inh, Kir21 inh, KCNQ1 inh, KCNQ1 act)
CC(C)CN(C(=O)COC(=O)C12CC3CC(CC(C3)C1)C2)c1c(N)n(Cc2ccccc2)c(=O)[nH]c1=O	none
Cc1ccccc1C(=O)NNC(=S)NC(=O)c1cccs1	none
CCCCNc1ccc2c3c(cccc13)C(=O)N(CCCC)C2=O	KCNQ1 inh 24 | KCNQ1 inh valid active | CHO KCNQ1 ctr 0.011 | KCNQ2 spec inactive | KCNQ1-KCNE1 inh inactive
COc1cccc(C(=O)Nc2ccc3nc(N4CCOCC4)cc(C)c3c2)c1	KCNQ1 inh 7 | KCNQ1 inh valid active | CHO KCNQ1 ctr inactive | KCNQ1 APC inh inactive | KCNQ2 spec inactive | KCNQ1-KCNE1 inh inactive
Cc1ccc(C(C)NC(=O)c2ccncc2)cc1C (centres undefined)	none
CC(C)N1CCC2(CC1)N=C(c1ccc3c(c1)OCO3)CC(c1cc(Cl)ccc1O)N2 (centres undefined)	KCNQ1 inh 10 | KCNQ1 inh valid 49.5 | CHO KCNQ1 ctr inactive | KCNQ2 spec 106.3% | KCNQ1-KCNE1 inh 37.5%
COc1cccc(-c2nc(CS(=O)(=O)CC(=O)NC3CCCC3)c(C)o2)c1	none
COc1ccc(S(=O)(=O)N2CCSC2c2ccccc2)cc1 (centres undefined)	none
CSc1ccc(CN(C)C(=O)CNC(=O)c2ccc3c(c2)OCO3)cc1	none
CCN(CC)CCN(C(=O)/C=C/c1cccs1)c1nc2ccc(C)cc2s1	none
CCOC(=O)c1ccc(Nc2nc(N)c3cc(OC)c(OC)cc3n2)cc1	none
Cc1ccc(NC(=S)NC2CCCCC2)cc1S(=O)(=O)N(C)C	KCNQ1 inh 7 | KCNQ1 inh valid 131.5 | CHO KCNQ1 ctr inactive | KCNQ1 APC inh inactive | KCNQ2 spec 106.7% | KCNQ1-KCNE1 inh inactive
CCCCNC(=S)Nc1ccc(C(F)(F)F)cc1	KCNQ1 inh 8 | KCNQ1 inh valid 31.5 | CHO KCNQ1 ctr inactive | KCNQ2 spec inactive | KCNQ1-KCNE1 inh inactive
CCOC(=O)/C(=N\Nc1ccccc1Cl)N1CC(C)OC(C)C1 (centres undefined)	none
O=C(COC(=O)Cc1ccc(Cl)cc1)NC1CCCC1	none (no result: hERG rescue, KCNK9 inh, Kir21 inh, KCNQ1 inh, KCNQ1 act)
CCN(CC)C(=O)c1ccc(COc2ccc(Cl)c(C)c2)o1	KCNQ1 inh 11 | KCNQ1 inh valid 114 | CHO KCNQ1 ctr inactive | KCNQ1 APC inh inactive | KCNQ2 spec 130% | KCNQ1-KCNE1 inh 109%
Nc1ncnc2c1ncn2[C@@H]1O[C@H](CNC(=O)[C@@H]2CCCN2S(=O)(=O)c2ccc(F)cc2)[C@@H](O)[C@H]1O	none (no result: hERG rescue, KCNK9 inh, Kir21 inh, KCNQ1 inh, KCNQ1 act)
Cc1cccc(OCCC(=O)OCC(=O)Nc2c(C)nn(-c3ccccc3)c2C)c1	KCNQ1 inh 10 | KCNQ1 inh valid 32 | CHO KCNQ1 ctr inactive | KCNQ2 spec 64% | KCNQ1-KCNE1 inh 36%
CCC(=O)c1ccc(OC(=O)C2CCN(C3=NS(=O)(=O)c4ccccc43)CC2)cc1	none (no result: hERG rescue, KCNK9 inh, Kir21 inh, KCNQ1 inh, KCNQ1 act)
O=C(O)CCCCCn1c(SCC(=O)c2ccc(O)c(O)c2)nc2ccsc2c1=O	none
CN(CC(=O)Nc1ccc(Cl)cc1)C(=O)Cn1[nH]c(=O)c2ccccc2c1=O	none
O=C(N=Nc1c(O)[nH]c2ccc(F)cc12)C1COc2ccccc2O1 (centres undefined)	none
Cc1ccc2[nH]c3c(NCc4ccco4)ncnc3c2c1	KCNQ1 inh 9 | KCNQ1 inh valid 102.5 | CHO KCNQ1 ctr inactive | KCNQ1 APC inh inactive | KCNQ2 spec 70.3% | KCNQ1-KCNE1 inh 39.0%

Assay outcomes from PubChem BioAssay.
